In data set [1] the target is DNA topoisomerase 2-alpha (Homo sapiens) (UniProt P11388). Description: Inhibition of human topoisomerase 2alpha-mediated relaxation of supercoiled pBR322 DNA at 100 uM after 30 mins by agarose gel electrophoresis relative to control. An outline of the steps:
(§1)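 Human topo IIα (1 unit) with 200 ng supercoiled pBR322 in Tris-HCl pH 7.9, 50 mM NaCl, 5 mM MgCl2, 1 mM EDTA, 1 mM ATP, BSA, 30 min at 30 °C. DMSO was matched in the enzyme-only control. Stopped with EDTA; 1% agarose/TAE gel, ethidium stain, supercoiled band quantified by UV imaging. Etoposide was the positive control.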

Data set [2] can be described thus: Aqueous solubility of the compound at pH 6.9 by UV spectroscopic analysis. It counts as physicochemical. The following applies: aqueous solution. A digest of the protocol:
(§2)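 Excess solid (10 mg) shaken in buffer at pH 6.9 or 7.8, 37 °C. The filtrate was diluted into the linear calibration range and dissolved drug measured by UV absorbance at λmax 272 nm. Values are the average of at least three agreeing independent measurements.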

Data set [3] has as its target DNA topoisomerase 2-alpha (Homo sapiens) (UniProt P11388). Description: Inhibition of human topoisomerase 2alpha-mediated relaxation of supercoiled pBR322 DNA at 20 uM after 30 mins by agarose gel electrophoresis relative to control. An outline of the steps:
as §1

The target of data set [4] is T1, DNA topoisomerase 1 (Homo sapiens) (UniProt P11387).
T1 sequence (whole entry): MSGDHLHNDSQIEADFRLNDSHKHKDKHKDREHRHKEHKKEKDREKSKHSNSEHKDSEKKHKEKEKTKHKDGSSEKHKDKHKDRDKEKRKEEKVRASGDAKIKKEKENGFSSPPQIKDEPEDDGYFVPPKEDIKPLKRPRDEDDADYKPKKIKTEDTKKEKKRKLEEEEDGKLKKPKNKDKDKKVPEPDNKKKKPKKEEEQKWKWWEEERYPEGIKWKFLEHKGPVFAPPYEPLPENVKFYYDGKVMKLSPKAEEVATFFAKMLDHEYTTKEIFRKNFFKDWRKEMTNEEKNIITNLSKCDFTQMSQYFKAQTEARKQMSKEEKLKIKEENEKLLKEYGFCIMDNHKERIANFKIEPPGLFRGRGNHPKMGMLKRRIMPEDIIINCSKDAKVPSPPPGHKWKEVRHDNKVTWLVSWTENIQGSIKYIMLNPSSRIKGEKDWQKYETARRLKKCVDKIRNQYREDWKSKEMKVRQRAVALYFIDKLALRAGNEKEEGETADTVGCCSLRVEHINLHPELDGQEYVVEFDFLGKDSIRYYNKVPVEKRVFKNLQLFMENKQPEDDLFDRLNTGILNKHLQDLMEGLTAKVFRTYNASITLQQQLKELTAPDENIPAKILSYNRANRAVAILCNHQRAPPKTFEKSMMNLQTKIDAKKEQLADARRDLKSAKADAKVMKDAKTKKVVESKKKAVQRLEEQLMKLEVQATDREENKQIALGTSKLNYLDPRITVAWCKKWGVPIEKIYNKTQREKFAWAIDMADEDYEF
Description: Inhibition of human recombinant topoisomerase 1-mediated relaxation of supercoiled pBR322 DNA at 20 uM after 30 mins by agarose gel electrophoresis relative to control. An outline of the steps: (§3)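 Recombinant human topo I (0.4 units) with 100 ng supercoiled pBR322, 37 °C for 30 min in Tris-HCl pH 7.9, 150 mM NaCl, 0.1% BSA, 1 mM spermidine, 5% glycerol. Compounds came from 20 mM DMSO stocks, with matched DMSO in the enzyme-only control. Stopped with sarcosyl; 1% agarose/TAE gel, ethidium stain, UV densitometry. Camptothecin was the positive control.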

The target in data set [5] is T1, DNA topoisomerase 1 (Homo sapiens). As to the kind of experiment: Inhibition of human recombinant topoisomerase 1-mediated relaxation of supercoiled pBR322 DNA at 100 uM after 30 mins by agarose gel electrophoresis relative to control. A digest of the protocol:
as §3

Data set [6] is described as follows: Aqueous solubility of the compound at pH 7.8 by UV spectroscopic analysis. The format is physicochemical. Conditions: aqueous solution. An outline of the steps:
as §2

The nature of data set [7]: Octanol-phosphate buffer partition coefficient, log P of the compound after 5 hrs by shake-flask method. The format is physicochemical. A digest of the protocol: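 Shake-flask method: 100 µL of 0.2 mg/mL stock diluted into 1.9 mL phosphate buffer pH 7.4 plus 2 mL mutually saturated n-octanol, protected from light. Vortexed 3 min, shaken 5 h at 25 °C. Both phases assayed by UV at 272 nm; log P = log([octanol]/[aqueous]), run in triplicate.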

In another data set the test system is HCT-116. As to the kind of experiment: Growth inhibition of human HCT116 cells at 10^-5 M after 48 hrs by sulforhodamine B assay. It counts as functional, cell-based. A digest of the protocol:
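NCI 60-cell-line primary screen. Single concentration of 10^-5 M, 48 h incubation. End point by sulforhodamine B protein staining read spectrophotometrically. Reported as percent growth of treated cells relative to untreated control cells.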

The subject of the next data set is NCI-H522. As to the kind of experiment: Growth inhibition of human NCI-H522 cells at 10^-5 M after 48 hrs by sulforhodamine B assay. The format is functional, cell-based. A digest of the protocol:
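NCI 60-cell-line primary one-dose screen. Cells were exposed to a single 10^-5 M concentration for 48 h. The end point was sulforhodamine B protein staining, read spectrophotometrically. Results are reported as percent growth of treated cells relative to untreated control cells.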
On the technique in general: In SRB staining, fixed cells bind dye roughly in proportion to their protein.

The target of data set [8] is T1, DNA topoisomerase 1 (Homo sapiens). Description: Inhibition of human topoisomerase 1-mediated unwinding of pHOT1 plasmid DNA up to 1000 uM after 30 mins by agarose gel electrophoresis. A digest of the protocol:
(§4)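 pHOT1 plasmid (100 ng) was first relaxed with excess human topo I (3 units) for 30 min at 37 °C in Tris-HCl pH 7.9. Variable compound amounts were then added for a further 30 min at 37 °C. Stopped with EDTA; 1% agarose/TAE gel at 15 V for 15 h, ethidium stain, supercoiled DNA quantified. m-AMSA was the positive control.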

The target is the same in data set [9]. Description: Inhibition of human topoisomerase 1-mediated unwinding of pHOT1 plasmid DNA after 30 mins by agarose gel electrophoresis. An outline of the steps:
as §4

In brackets after ≈: the same amount, converted by molar mass. Activity calls are given as the source filed them. The rule behind the calls is not given here.

Sequence of DNA topoisomerase 2-alpha (Homo sapiens) (P11388 whole entry): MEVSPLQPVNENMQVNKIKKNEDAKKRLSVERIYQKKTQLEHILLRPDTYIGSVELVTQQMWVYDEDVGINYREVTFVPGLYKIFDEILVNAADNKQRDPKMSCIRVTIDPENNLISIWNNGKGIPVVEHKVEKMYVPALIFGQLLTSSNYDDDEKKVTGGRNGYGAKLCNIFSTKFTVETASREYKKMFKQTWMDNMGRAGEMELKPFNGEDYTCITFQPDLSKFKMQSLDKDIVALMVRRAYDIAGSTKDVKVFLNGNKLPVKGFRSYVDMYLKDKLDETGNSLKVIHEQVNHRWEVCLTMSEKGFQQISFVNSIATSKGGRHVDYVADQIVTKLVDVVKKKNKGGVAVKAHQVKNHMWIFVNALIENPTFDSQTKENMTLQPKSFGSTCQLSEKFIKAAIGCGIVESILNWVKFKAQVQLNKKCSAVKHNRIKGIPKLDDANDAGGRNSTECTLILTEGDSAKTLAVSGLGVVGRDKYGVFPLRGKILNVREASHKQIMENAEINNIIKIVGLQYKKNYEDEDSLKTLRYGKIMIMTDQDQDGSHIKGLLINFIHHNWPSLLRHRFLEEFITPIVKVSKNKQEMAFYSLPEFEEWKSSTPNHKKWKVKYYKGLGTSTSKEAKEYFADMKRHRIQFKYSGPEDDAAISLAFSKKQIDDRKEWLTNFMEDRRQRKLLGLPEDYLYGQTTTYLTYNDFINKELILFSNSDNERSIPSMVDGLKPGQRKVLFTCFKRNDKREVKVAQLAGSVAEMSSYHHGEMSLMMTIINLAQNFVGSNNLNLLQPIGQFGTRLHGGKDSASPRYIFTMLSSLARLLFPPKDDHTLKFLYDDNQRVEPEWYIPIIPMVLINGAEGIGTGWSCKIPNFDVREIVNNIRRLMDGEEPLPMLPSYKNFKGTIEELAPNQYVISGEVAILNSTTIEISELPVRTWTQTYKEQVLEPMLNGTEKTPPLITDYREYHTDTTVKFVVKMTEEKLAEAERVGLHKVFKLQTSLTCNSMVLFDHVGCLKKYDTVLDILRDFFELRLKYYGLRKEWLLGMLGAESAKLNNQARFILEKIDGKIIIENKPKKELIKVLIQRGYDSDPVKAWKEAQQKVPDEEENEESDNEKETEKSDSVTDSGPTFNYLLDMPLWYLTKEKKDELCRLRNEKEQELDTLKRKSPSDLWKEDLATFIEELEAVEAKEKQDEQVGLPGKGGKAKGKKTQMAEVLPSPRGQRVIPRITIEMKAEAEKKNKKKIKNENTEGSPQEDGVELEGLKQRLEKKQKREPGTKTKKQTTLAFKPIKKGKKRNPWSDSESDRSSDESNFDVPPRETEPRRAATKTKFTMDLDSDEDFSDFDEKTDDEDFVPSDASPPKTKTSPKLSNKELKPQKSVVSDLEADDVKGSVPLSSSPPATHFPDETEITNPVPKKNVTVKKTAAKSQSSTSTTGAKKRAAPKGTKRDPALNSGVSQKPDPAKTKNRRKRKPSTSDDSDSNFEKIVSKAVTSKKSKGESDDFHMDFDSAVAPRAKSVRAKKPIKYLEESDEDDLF

Consider `O=C(CN1CCN(c2cc3c(cc2F)c(=O)c(C(=O)O)cn3C2CC2)CC1)Nc1ccc(C(=O)/C=C/c2cccc(Cl)c2)cc1`, for which the inhibition (commonly the change of the read-out against control, counted positive when it falls) in data set [1] was 52.9%; in data set [3], 24.6%; in data set [4], 3.1%; in data set [5], 68.8%. The solubility (commonly how much of the substance goes into solution per volume) came to 34.4 µg/mL (≈ 54.7 µM) in data set [2] and 29.7 µg/mL (≈ 47.3 µM) in data set [6]. Further, in [7], the lipophilicity (logP) (in general, a log measure of how a compound divides between an organic and an aqueous phase) at 5 h stood at 0.302.
Take `O=C(CN1CCN(c2cc3c(cc2F)c(=O)c(C(=O)O)cn3C2CC2)CC1)Nc1ccc(C(=O)/C=C/c2ccc(Cl)cc2)cc1`: the inhibition in [1] is 27.7%; in data set [4], 0.4%; in data set [5], 67.5%. In addition, the “growth inhibition (GI)” value in the data set on HCT-116 and in the data set on NCI-H522 was “Active” throughout. The solubility in data set [2] was found to be 2.77 µg/mL (≈ 4.4 µM); in data set [6], 2.23 µg/mL (≈ 3.54 µM). The same compound showed a logP at 5 h in data set [7] of 0.47.
In the case of `O=C(CN1CCN(c2cc3c(cc2F)c(=O)c(C(=O)O)cn3C2CC2)CC1)Nc1ccc(C(=O)/C=C/c2cccc([N+](=O)[O-])c2)cc1`, the inhibition in data set [1] turned out to be 82.8%; in data set [3] it was 8.8%; in [4], 11.1%; in data set [5], 90.5%. Also, the solubility in data set [2] was 30.7 µg/mL (≈ 47.9 µM); in data set [6], 27.4 µg/mL (≈ 42.9 µM). In data set [7], the logP at 5 h was -0.0812.
Consider `O=C(CN1CCN(c2cc3c(cc2F)c(=O)c(C(=O)O)cn3C2CC2)CC1)Nc1ccc(C(=O)/C=C/c2ccc3c(c2)OCO3)cc1`, for which the inhibition came to 85.7% in [1], 43.8% in [3], 25.9% in data set [4] and 91.3% in data set [5]. Besides, the solubility in data set [2] came to 2.66 µg/mL (≈ 4.17 µM); in data set [6] it was 2.24 µg/mL (≈ 3.51 µM). Further, the inhibition result in data set [8] is “inactive”. Moreover, the logP at 5 h in data set [7] was 0.562.
For the compound `COc1ccc(/C=C/C(=O)c2ccc(NC(=O)CN3CCN(c4cc5c(cc4F)c(=O)c(C(=O)O)cn5C4CC4)CC3)cc2)cc1`, the inhibition in data set [1] turned out to be 84.3%; in data set [3] it was 49.6%; in data set [4] it was 25.3%; in [5], 67.6%. Further, the “growth inhibition (GI)” value in the data set on HCT-116 and with NCI-H522 was “Active” each time. Moreover, the solubility in data set [2] came to 2.98 µg/mL (≈ 4.77 µM); in data set [6] it was 2.42 µg/mL (≈ 3.87 µM). In data set [8], the inhibition entry is “inactive”. In data set [7], the logP at 5 h turned out to be 0.684.
As to `COc1ccc(/C=C/C(=O)c2ccc(NC(=O)CN3CCN(c4cc5c(cc4F)c(=O)c(C(=O)O)cn5C4CC4)CC3)cc2)cc1OC`, the figures for the inhibition in data set [1], in data set [4] and in [5] were 9%, 2.5% and 73.2%, respectively. In addition, the solubility in data set [2] came to 0.75 µg/mL (≈ 1.15 µM); in [6], 0.68 µg/mL (≈ 1.04 µM). Besides, the logP at 5 h in data set [7] turned out to be 1.46.
Take `O=C(CN1CCN(c2cc3c(cc2F)c(=O)c(C(=O)O)cn3C2CC2)CC1)Nc1ccc(C(=O)/C=C/c2ccccc2Cl)cc1`: the inhibition amounted to 66.7% in data set [1], 21.3% in [3], 4.2% in [4] and 70.8% in [5]. Moreover, the solubility in [2] came out at 2.45 µg/mL (≈ 3.89 µM); in [6] it was 2.12 µg/mL (≈ 3.37 µM). The logP at 5 h in data set [7] turned out to be 1.29.
Take `Cc1ccc(/C=C/C(=O)c2ccc(NC(=O)CN3CCN(c4cc5c(cc4F)c(=O)c(C(=O)O)cn5C4CC4)CC3)cc2)c(C)c1`: the inhibition in data set [1] was determined as 78.9%; in [3], 29.4%; in data set [4] it was 11%; in [5], 85.1%. Also, the values for the solubility in data set [2] and in data set [6] were 2.12 µg/mL (≈ 3.4 µM) and 2.07 µg/mL (≈ 3.32 µM), respectively. Moreover, the logP at 5 h in data set [7] was 1.47.
On to `COc1cc(NS(C)(=O)=O)ccc1Nc1c2ccccc2nc2ccccc12`, for which the inhibition entry in [9] was “Dose-dependent effect”.

Values taken from ChEMBL document CHEMBL2434966, “Novel N-4-piperazinyl-ciprofloxacin-chalcone hybrids: synthesis, physicochemical properties, anticancer and topoisomerase I and II inhibitory activity” (Eur J Med Chem, 2013).
